Screening results (PubChem BioAssay)
Only some compounds are listed: those with a hit (about 3.5% of all), similar ones and a draw of the others.
HIV Env fusion = blocks HIV Env-driven cell-cell fusion. inhibition, % at 12.3 µM. AID 651610. 360,000 compounds, 1.1% hits. HeLa-JRFL Env/CEM21 cell fusion, luciferase;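 active = mean replicate inhibition score of at least 50 and every replicate individually at or above 50; inconclusive = only one of the two criteria met; inactive = mean below 50 and not all replicates reaching 50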
Ecoli rRNA inh = inhibitors of bacterial rRNA selective over humanized ribosomes; E. coli WT GFP vs humanized-ribosome RFP mutants, fluorescence, 24 h; hits give low values; DMSO median 0, no signal -100; GFP signal change (wild-type ribosome), % (concentration not given with the values); 350,000 compounds, 1.6% hits;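 active = significant combined selectivity score with lowered wild-type GFP, culture density cut under 30%, mutant RFP and density less affected; inactive = any of these conditions unmet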
PglD inh = blocks C. jejuni PglD acetyltransferase activity; 360,000 compounds, 0.098% hits; purified PglD enzyme, DTNB colorimetric CoA detection; AID 602405; inhibition, % at 12.5 µM; in the data active = inhibition above about 16%, passing the limit was not always enough; inconclusive = no clear call, values can overlap the other calls
DENV2 CPE rescue = DENV2-induced cell death inhibition; DENV2-infected cells, cytopathic effect rescue, plate reader; CPE inhibition, % at 9.99 µM; 350,000 compounds, 1.7% hits; AID 651640; in the data active = CPE inhibition above about 20%, passing the limit was not always enough; inconclusive = no clear call, values can overlap the other calls; tested in BHK-21 cells
FN deposit inh = fibronectin deposition inhibition; 350,000 compounds, 0.086% hits; inhibition, % at 12.6 µM; AID 743247; AH1F fibroblasts, Alexa488-fibronectin deposition fluorescence, overnight;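 active = mean inhibition across replicates of 30% or more, regardless of how many single replicates reach that level; inconclusive = mean under 30% yet at least half of replicates reach 30%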
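Assay system: AH1F fibroblast monolayer, labelled fibronectin deposition. Amount: 10000 cells per well. Also added: labelled fibronectin 24 nM. Compound: single-point pinned compound. Incubation: cell attachment 1 h, compound and FN exposure overnight. Detection: fluorescence after three HBSS washes, excitation 485 nm, emission 525 nm. Read-out: inhibition of fibronectin deposition signal.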
PGC1a acetyl inh = lowers PGC1a acetylation signal in U2OS cells. AlphaScreen anti-acetyl-lysine; with virally co-expressed GCN5 acetyltransferase. inhibition, % at 15.6 µM. 350,000 compounds, 0.17% hits;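 active = every replicate shows inhibition of at least 40%; inconclusive = mean inhibition at least 40% but some replicate below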
AID977621 = wild-type E. coli growth inhibition versus H69 humanized strain – H69 mutant RFP, wild-type GFP, cherry-pick, dose response; shares compounds with Ecoli rRNA inh; fluorescence, 24 h; activity change, negative = inhibition at 50 µM; 1,900 tested, under 10 active; AID 977621;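 active = Wild-type ribosome reporter drop at least double the humanized mutant ribosome reporter drop, growth loss under a set limit; inconclusive = no clear call, values can overlap the other calls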;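 note: wild-type GFP and H69 mutant RFP strains grown together 50/50 in each well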
AID977628 = growth of wild-type and h24-humanized E. coli strains – h24 mutant RFP vs wild-type GFP, cherry-pick, dose response | shares compounds with Ecoli rRNA inh | E. coli WT GFP strain growth, fluorescence, 24 h | activity change, negative = inhibition at 50 µM | 1,900 tested, under 10 active;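 active = compound lowering the normal-ribosome reporter at least twice as much as the humanized-ribosome reporter, growth loss under a set limit; inconclusive = no clear call, values can overlap the other calls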;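 note: wild-type GFP and h24 humanized RFP strains co-cultured 1 to 1 per well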
Hits are given with their value; i = inactive; ? = inconclusive; nt = no result given; ! = not confirmed by another sample.

SMILES | HIV Env fusion | Ecoli rRNA inh | PglD inh | DENV2 CPE rescue | FN deposit inh | PGC1a acetyl inh | AID977621 | others
O=C(C[C@H]1CC[C@H]2[C@@H](COC[C@@H](O)CN2C(=O)c2ccncc2)O1)NCc1ccc(-c2ccccc2)cc1 | nt | i | i | i | i | i | nt
CC(C)CC#Cc1ccc2c(c1)O[C@H](CN(C)Cc1ccc(F)cc1)[C@H](C)CN([C@@H](C)CO)S2(=O)=O | i | i | i | i | nt | i | nt
C[C@@H]1CN([C@@H](C)CO)C(=O)c2cccc(NC(=O)c3cnccn3)c2O[C@H]1CN(C)Cc1ccc2c(c1)OCO2 | i | i | i | i | nt | i | nt
O=C(CCCn1c(=S)[nH]c2ccsc2c1=O)Nc1ccc(F)cc1 | i | i | i | i | i | i | nt
COc1ccc(NC(=O)Nc2cccc3c2O[C@@H](CN(C)S(=O)(=O)c2cccs2)[C@H](C)CN([C@H](C)CO)C3=O)cc1 | i | i | i | i | i | i | nt
NCC[C@@H]1CC[C@H](NS(=O)(=O)Cc2ccccc2)[C@@H](CO)O1 | i | i | i | i | i | i | nt
Cc1onc(-c2ccccc2)c1C(=O)Oc1ccccc1 | i | -28.8 | i | i | i | i | i | AID977628=i
O=C(c1ccc2c3c(cccc13)CC2)C1CCCN(C(=O)c2ccc(=O)[nH]c2)C1 (centres undefined) | i | i | nt | i | i | nt | nt
COc1ccc(N(C)S(=O)(=O)c2cccc(C(=O)NC3CCCCC3C)c2)cc1 (centres undefined) | i | -27.0 | i | i | nt | i | i
CN1C(=O)[C@@H]2[C@@H](C[C@]3(COc4ccccc4)OC[C@H]2/C3=C\c2ccccc2)C1=O | i | nt | nt | i | nt | i | nt
COc1ccccc1CC(=O)NCc1csc(-c2cccs2)n1 | i | -21.2 | i | i | i | i | i | AID977628=i
O=c1c2c([nH]c3ccc(Br)cc13)CCCC2 | nt | nt | i | nt | nt | i | nt
CCCNC(=O)N[C@H]1CC[C@H](CCn2cc(-c3cccc(F)c3)nn2)O[C@H]1CO | i | i | i | i | i | i | nt
C[C@@H]1CN([C@H](C)CO)C(=O)c2cc(NC(=O)Cc3cn(C)c4ccccc34)ccc2O[C@@H]1CN(C)C(=O)NC1CCCCC1 | i | i | i | i | i | i | nt
C[C@@H]1CCCCO[C@@H](CN(C)C(=O)C2CCCCC2)[C@@H](C)CN([C@@H](C)CO)C(=O)c2cc(NC(=O)CCC(F)(F)F)ccc2O1 | i | i | i | i | nt | i | nt
CN(Cc1ccc(F)cc1)C(=O)c1cccc(S(=O)(=O)N2CCN(Cc3ccccc3)CC2)c1 | i | i | i | i | i | i | nt
C[C@H](CO)N1C[C@H](C)[C@@H](CN(C)S(C)(=O)=O)Oc2ccc(NC(=O)NC3CCCCC3)cc2CC1=O | nt | i | i | i | nt | i | nt
O=C(Nc1ccc2c(c1)OCCO2)c1cccnc1Oc1ccc(Cl)cc1 | i | -27.2 | nt | i | i | i | i
O=C(CCCn1c(=S)[nH]c2ccsc2c1=O)Nc1ccc2c(c1)OCCO2 | i | -21 | i | i | i | nt | i
C[C@H]1CN([C@@H](C)CO)C(=O)c2cccc(NC(=O)c3cnccn3)c2O[C@@H]1CN(C)S(=O)(=O)c1cccs1 | i | i | i | i | i | i | nt
O=C1c2ccccc2C(=O)N1CC(=O)N1c2ccccc2Sc2ccccc21 | nt | i | i | i | nt | i | nt
COc1ccc(NC(=O)CSc2nnc(Cc3ccccc3)o2)c(OC)c1 | nt | -24.3 | i | i | nt | i | i | AID977628=i
C[C@@H]1CN([C@@H](C)CO)C(=O)c2ccccc2-c2ccccc2CO[C@@H]1CN(C)Cc1cccc(C(F)(F)F)c1 | nt | i | nt | i | i | i | nt
Cc1ccc(/C=C2\CCOC2=O)cc1 | i | i | i | i | i | nt | nt
CC(=O)c1ccc(OCC(=O)Nc2ccc3c(c2)CCC3)cc1 | i | -26 | nt | nt | i | i | i | AID977628=i
SMILES | HIV Env fusion | Ecoli rRNA inh | PglD inh | DENV2 CPE rescue | FN deposit inh | PGC1a acetyl inh | AID977621 | others
Cc1ccc(COCCN2CCN(S(=O)(=O)c3ccc(C)cc3)CCC2=O)cc1 | i | i | i | i | i | i | nt
COc1cccc(NC(=O)N(C)C[C@H]2Oc3cc(C#Cc4ccc(F)cc4)ccc3S(=O)(=O)N([C@@H](C)CO)C[C@H]2C)c1 | i | i | i | i | i | i | nt
NC(=O)c1ccc(NC(=O)COC(=O)C2CC3C=CC2C3)cc1 (centres undefined) | nt | i | i | ? | i | i | nt
CC1CCN(CC(O)COCCC23CC4CC(CC(C4)C2)C3)CC1 (centres undefined) | nt | -40.4 | i | nt | nt | i | i
COc1ccc(CNc2cc([N+](=O)[O-])ccc2OC)cc1 | nt | -21 | i | i | nt | i | i
Cc1noc(C)c1NC(=O)Nc1ccc2c(c1)C(=O)N([C@@H](C)CO)C[C@H](C)[C@@H](CN(C)C(=O)Nc1ccc3c(c1)OCO3)OCCCC[C@H](C)O2 | i | i | i | i | i | i | i | AID977628=i
COc1ccc(OC)c(-c2csc(NC(=O)C3COc4ccccc4O3)n2)c1 (centres undefined) | i | -23 | nt | i | i | i | i
CCCNC(=O)C[C@H]1CC[C@@H]2[C@H](COC[C@H](O)CN2Cc2ccc(Cl)c(Cl)c2)O1 | nt | i | i | i | i | i | nt
O=C(C[C@H]1CC[C@H]2[C@@H](COC[C@@H](O)CN2Cc2cccc(-c3ccncc3)c2)O1)N1CCN(c2ccccc2)CC1 | nt | i | i | i | i | i | nt
O=C(COC(=O)Cc1ccccc1F)Nc1ccc(Cl)cn1 | i | -17.8 | i | ? | i | i | i | AID977628=?
CCC(=O)N(C)C[C@H]1Oc2cc(C#C[C@H](C)O)ccc2S(=O)(=O)N([C@@H](C)CO)C[C@H]1C | i | i | i | i | i | i | nt
Cc1ccc(S(=O)(=O)N(C)C[C@H]2Oc3ccc(NC(=O)CCN4CCOCC4)cc3C(=O)N([C@@H](C)CO)C[C@@H]2C)cc1 | nt | i | i | i | nt | i | nt
CC(=O)Oc1ccc(N(C(C)=O)S(=O)(=O)c2ccc(C)cc2)c2ccccc12 | i | -25.1 | nt | i | i | nt | i
C[C@@H]1CN([C@H](C)CO)C(=O)c2cc(NC(=O)Cc3ccccc3)ccc2O[C@H]1CN(C)C(=O)Nc1ccccc1 | i | i | i | i | nt | i | nt
O=C(C[C@@H]1CC[C@H]2[C@@H](COC[C@@H](O)CN2C(=O)Nc2cc(Cl)cc(Cl)c2)O1)NCC1CC1 | nt | i | i | i | i | i | nt
COCC#Cc1ccc2c(c1)O[C@H](CN(C)C(=O)c1ccccc1)[C@@H](C)CN([C@H](C)CO)S2(=O)=O | i | -18.6! | i | i | i | i | i | AID977628=i
